Data as given in ChEMBL document CHEMBL2424574, “Structure-activity relationships and pharmacophore model of a noncompetitive pyrazoline containing class of GluN2C/GluN2D selective antagonists” (J Med Chem, 2013).

How the values were obtained:
Rattus norvegicus [1] = species on record: Rattus norvegicus; test: Selectivity ratio of IC50 for recombinant rat GluN2A receptor to IC50 for recombinant rat GluN2D receptor
Procedure, shortened: (§1)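 Rat GluN1 co-expressed with GluN2A, GluN2B or GluN2D in Xenopus oocytes. Two-electrode voltage clamp at −40 mV in 90 NaCl, 1 KCl, 0.5 BaCl2, 0.005 EDTA, 10 HEPES (mM), pH 7.4, 23 °C; final DMSO 0.1–0.05%. IC50s came from Hill fits to averaged composite concentration-response curves (5–24 oocytes, 2–4 frogs). Ratio is GluN2A or GluN2B IC50 over GluN2D IC50.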

[2] = molecular target: Glutamate receptor ionotropic, NMDA 2D (Rattus norvegicus, UniProt P35439+Q62645); test: Negative allosteric modulation of recombinant rat GluN2D receptor expressed in Xenopus laevis oocytes by two-electrode voltage clamp method; format: cell-based, Oocyte
Chain of Glutamate receptor ionotropic, NMDA 2D (Q62645 whole entry, one chain of several): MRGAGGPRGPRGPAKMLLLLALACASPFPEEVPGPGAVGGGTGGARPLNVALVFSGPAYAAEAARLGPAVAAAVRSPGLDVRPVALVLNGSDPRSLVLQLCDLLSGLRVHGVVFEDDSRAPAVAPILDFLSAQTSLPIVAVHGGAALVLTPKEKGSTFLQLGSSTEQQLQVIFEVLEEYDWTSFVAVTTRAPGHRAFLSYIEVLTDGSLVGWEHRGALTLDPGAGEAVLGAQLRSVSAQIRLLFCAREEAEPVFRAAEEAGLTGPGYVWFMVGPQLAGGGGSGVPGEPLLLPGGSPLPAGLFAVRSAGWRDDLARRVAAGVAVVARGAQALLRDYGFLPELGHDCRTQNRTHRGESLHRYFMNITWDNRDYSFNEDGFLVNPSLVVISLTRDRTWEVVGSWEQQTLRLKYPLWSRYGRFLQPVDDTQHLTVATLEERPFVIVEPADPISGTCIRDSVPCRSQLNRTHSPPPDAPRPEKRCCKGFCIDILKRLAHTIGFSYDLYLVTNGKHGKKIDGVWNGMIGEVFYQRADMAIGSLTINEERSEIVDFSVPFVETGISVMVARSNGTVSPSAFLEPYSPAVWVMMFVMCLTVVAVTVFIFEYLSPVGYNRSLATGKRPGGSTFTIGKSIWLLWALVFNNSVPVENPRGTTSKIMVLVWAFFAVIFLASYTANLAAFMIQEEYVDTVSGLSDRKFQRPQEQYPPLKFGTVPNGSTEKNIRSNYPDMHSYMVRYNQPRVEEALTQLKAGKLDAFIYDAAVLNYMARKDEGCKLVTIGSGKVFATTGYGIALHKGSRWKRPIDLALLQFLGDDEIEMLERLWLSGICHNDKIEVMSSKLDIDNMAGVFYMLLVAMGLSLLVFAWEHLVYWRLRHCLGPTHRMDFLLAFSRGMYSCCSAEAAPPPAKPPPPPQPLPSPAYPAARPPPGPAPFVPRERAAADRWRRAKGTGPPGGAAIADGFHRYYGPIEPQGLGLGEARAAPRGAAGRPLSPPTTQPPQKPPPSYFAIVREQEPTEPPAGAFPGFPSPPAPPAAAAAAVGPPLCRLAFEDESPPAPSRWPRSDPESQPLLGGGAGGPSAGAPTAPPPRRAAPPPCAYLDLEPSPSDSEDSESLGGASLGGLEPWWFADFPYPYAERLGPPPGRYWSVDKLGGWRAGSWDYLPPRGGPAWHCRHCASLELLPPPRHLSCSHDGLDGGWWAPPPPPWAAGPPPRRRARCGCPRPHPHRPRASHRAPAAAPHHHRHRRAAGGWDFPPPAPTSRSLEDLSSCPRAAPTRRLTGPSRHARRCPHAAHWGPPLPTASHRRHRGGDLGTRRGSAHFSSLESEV
Procedure, shortened: (§2)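 Two-electrode voltage clamp of Xenopus oocytes expressing rat GluN1 with GluN2A, 2B, 2C or 2D. Holding potential −40 mV in recording solution (mM: 90 NaCl, 1 KCl, 0.5 BaCl2, 0.005 EDTA, 10 HEPES, pH 7.4, 23 °C). Compounds diluted from 20 mM DMSO stocks to 0.05–0.1% final DMSO. IC50 from a Hill fit to the averaged composite concentration–response curve, 5–24 oocytes from 2–4 frogs.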

Rattus norvegicus [3] = species on record: Rattus norvegicus; test: Selectivity ratio of IC50 for recombinant rat GluN2B receptor to IC50 for recombinant rat GluN2D receptor; procedure, shortened: as §1
[4] = molecular target: Glutamate receptor ionotropic, NMDA 2B (Rattus norvegicus, UniProt P35439+Q00960); test: Negative allosteric modulation of recombinant rat GluN2B receptor expressed in Xenopus laevis oocytes by two-electrode voltage clamp method; format: cell-based, Oocyte; procedure, shortened: as §2
[5] = molecular target: Glutamate receptor ionotropic, NMDA 2A (Rattus norvegicus, UniProt P35439+Q00959); test: Negative allosteric modulation of recombinant rat GluN2A receptor expressed in Xenopus laevis oocytes by two-electrode voltage clamp method; format: cell-based, Oocyte; procedure, shortened: as §2
Chain of Glutamate receptor ionotropic, NMDA 2A (Q00959 whole entry, one chain of several): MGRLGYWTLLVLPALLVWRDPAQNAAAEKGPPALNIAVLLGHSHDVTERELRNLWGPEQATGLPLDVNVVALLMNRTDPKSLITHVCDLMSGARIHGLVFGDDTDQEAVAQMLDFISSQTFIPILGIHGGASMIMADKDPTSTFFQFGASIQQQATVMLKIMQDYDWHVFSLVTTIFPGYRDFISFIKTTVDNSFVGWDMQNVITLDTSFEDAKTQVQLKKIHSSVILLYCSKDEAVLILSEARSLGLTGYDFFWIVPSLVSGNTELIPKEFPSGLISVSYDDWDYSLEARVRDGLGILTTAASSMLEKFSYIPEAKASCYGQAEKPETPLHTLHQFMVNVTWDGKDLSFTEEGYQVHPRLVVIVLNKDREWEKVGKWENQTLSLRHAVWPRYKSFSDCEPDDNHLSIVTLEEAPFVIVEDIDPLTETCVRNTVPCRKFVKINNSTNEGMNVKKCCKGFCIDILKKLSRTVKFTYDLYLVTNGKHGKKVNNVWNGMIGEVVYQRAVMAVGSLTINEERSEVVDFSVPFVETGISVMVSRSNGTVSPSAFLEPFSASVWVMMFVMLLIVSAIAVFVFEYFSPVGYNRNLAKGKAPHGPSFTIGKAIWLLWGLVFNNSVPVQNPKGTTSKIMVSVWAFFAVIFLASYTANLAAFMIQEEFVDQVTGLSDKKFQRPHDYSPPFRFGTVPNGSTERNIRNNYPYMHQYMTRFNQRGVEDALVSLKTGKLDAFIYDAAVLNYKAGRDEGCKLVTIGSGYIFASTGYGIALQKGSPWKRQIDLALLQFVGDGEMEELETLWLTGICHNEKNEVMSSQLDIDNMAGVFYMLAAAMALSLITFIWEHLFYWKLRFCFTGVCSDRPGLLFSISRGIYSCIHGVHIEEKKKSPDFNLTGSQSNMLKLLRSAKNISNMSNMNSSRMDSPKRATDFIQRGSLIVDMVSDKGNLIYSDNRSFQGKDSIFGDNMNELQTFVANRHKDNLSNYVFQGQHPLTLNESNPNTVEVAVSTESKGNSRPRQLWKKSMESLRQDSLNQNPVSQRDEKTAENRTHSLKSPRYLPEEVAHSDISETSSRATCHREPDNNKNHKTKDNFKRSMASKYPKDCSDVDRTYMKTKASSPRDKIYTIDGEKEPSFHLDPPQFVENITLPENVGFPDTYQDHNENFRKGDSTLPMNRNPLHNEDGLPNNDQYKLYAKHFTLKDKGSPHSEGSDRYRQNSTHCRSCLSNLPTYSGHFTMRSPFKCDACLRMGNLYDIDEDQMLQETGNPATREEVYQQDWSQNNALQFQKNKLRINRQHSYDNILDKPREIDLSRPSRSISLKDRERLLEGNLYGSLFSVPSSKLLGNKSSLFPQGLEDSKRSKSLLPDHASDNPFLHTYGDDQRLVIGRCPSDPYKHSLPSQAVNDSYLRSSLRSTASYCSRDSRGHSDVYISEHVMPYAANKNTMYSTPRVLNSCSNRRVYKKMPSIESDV

[6] = molecular target: Glutamate receptor ionotropic, NMDA 2C (Rattus norvegicus, UniProt P35439+Q00961); test: Negative allosteric modulation of recombinant rat GluN2C receptor expressed in Xenopus laevis oocytes by two-electrode voltage clamp method; format: cell-based, Oocyte; procedure, shortened: as §2
Chain of Glutamate receptor ionotropic, NMDA 2C (Q00961 whole entry, one chain of several): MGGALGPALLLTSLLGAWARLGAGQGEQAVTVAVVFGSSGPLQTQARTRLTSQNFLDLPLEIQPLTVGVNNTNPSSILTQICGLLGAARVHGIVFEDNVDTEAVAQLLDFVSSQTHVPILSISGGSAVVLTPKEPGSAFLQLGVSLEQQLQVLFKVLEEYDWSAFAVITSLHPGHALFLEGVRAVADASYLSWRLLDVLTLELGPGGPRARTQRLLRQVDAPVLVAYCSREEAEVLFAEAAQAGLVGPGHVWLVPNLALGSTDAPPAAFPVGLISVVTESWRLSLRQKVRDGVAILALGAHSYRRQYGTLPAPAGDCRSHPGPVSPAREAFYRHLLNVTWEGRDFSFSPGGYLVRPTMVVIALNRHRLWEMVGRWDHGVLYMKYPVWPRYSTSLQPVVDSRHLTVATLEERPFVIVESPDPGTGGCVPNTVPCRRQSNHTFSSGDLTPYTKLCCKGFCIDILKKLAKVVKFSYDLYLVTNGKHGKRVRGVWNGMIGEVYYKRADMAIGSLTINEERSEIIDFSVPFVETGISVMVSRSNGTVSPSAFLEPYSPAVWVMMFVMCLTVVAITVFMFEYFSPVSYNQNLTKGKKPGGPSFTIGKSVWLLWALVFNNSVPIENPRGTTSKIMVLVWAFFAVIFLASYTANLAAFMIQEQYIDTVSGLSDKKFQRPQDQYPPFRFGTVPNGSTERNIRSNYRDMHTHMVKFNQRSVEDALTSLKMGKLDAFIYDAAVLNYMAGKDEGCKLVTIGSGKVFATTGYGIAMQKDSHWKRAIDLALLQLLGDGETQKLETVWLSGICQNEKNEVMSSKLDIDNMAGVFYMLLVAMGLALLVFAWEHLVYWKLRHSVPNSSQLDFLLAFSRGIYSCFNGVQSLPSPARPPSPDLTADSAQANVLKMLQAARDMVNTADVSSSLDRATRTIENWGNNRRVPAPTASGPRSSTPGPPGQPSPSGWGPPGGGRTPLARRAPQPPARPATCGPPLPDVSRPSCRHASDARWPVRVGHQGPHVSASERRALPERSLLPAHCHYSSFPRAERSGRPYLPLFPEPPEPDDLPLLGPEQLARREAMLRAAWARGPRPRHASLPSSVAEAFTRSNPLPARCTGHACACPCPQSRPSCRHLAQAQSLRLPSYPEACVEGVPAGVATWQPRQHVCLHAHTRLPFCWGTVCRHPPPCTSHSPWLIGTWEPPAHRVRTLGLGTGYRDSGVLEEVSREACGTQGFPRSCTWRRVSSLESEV

Row | Ratio IC50 (Rattus norvegicus [1]) | IC50 [2] [nM] | Ratio IC50 (Rattus norvegicus [3]) | IC50 [4] [µM] | IC50 [5] [µM] | IC50 [6] [nM] | Structure (SMILES)
1 | – | 21000 | – | 187 | 197 | 28000 | COc1ccc(C2CC(c3c(-c4ccccc4)c4cc(Cl)ccc4[nH]c3=O)=NN2C(=O)CCC(=O)O)cc1 (centres undefined)
2 | 10 | 11000 | 8 | 92 | 109 | 10000 | O=C(O)CCCC(=O)N1N=C(c2c(-c3ccccc3)c3cc(Cl)ccc3[nH]c2=O)CC1c1ccc([N+](=O)[O-])cc1 (centres undefined)
3 | 10 | 2800 | 14 | 39 | 29 | 3600 | O=C(O)CCC(=O)N1N=C(c2c(-c3ccc(C(F)(F)F)cc3)c3ccccc3[nH]c2=O)CC1c1ccc(Cl)cc1 (centres undefined)
4 | – | 88000 | – | – | – | 86000 | O=C(O)CCC(=O)N1N=C(c2c(-c3ccccc3)c3cc(Cl)ccc3[nH]c2=O)CC1c1ccccc1 (centres undefined)
5 | 20 | 1000 | 43 | 43 | 20 | 2100 | O=C(O)CCC(=O)N1N=C(c2c(-c3cccc(Cl)c3)c3ccccc3[nH]c2=O)CC1c1ccc(Cl)cc1 (centres undefined)
6 | 20 | – | 13 | 54 | 80 | 5000 | O=C(O)CCC(=O)N1N=C(c2c(-c3ccccc3)c3cc(Cl)ccc3[nH]c2=O)CC1c1ccc(C(F)(F)F)cc1 (centres undefined)

Further lines, the compound ahead of its results:

Row | Structure (SMILES) | Ratio IC50 (Rattus norvegicus [1]) | IC50 [2] [nM] | Ratio IC50 (Rattus norvegicus [3]) | IC50 [4] [µM] | IC50 [5] [µM] | IC50 [6] [nM]
7 | O=C(O)CCC(=O)N1N=C(c2c(-c3cc(Cl)cc(Cl)c3)c3ccccc3[nH]c2=O)CC1c1ccc(Cl)cc1 (centres undefined) | 8 | 700 | 19 | 13 | 5.5 | 780
8 | O=C(O)CCC(=O)N1N=C(c2c(-c3ccc(F)cc3)c3ccccc3[nH]c2=O)CC1c1ccc(Cl)cc1 (centres undefined) | 36 | 580 | 98 | 57 | 21 | 1000
9 | O=C(O)CCC(=O)N1N=C(c2c(-c3ccc(Cl)cc3)c3ccccc3[nH]c2=O)CC1c1ccc(F)cc1 (centres undefined) | 14 | 3400 | 26 | 90 | 47 | 4100
10 | O=C(O)CCC(=O)N1N=C(c2c(-c3cc(F)cc(F)c3)c3ccccc3[nH]c2=O)CC1c1ccc(Cl)cc1 (centres undefined) | 26 | 810 | 123 | 100 | 21 | 1100
11 | O=C(O)CCCN1N=C(c2c(-c3ccc(Cl)cc3)c3ccccc3[nH]c2=O)CC1c1ccc(Cl)cc1 (centres undefined) | 34 | – | 31 | 53 | 58 | –
12 | O=C(O)/C=C\C(=O)N1N=C(c2c(-c3ccc(Br)cc3)c3ccccc3[nH]c2=O)CC1c1ccc(Cl)cc1 (centres undefined) | 21 | 570 | 30 | 17 | 12 | 1000
13 | O=C(O)CCC(=O)N1N=C(c2c(-c3ccc(Br)cc3)c3ccccc3[nH]c2=O)CC1c1ccccc1 (centres undefined) | 7 | 9100 | 12 | 113 | 64 | 10000
14 | O=C(O)CCC(=O)N1N=C(c2c(-c3ccc(Br)cc3)c3ccccc3[nH]c2=O)CC1c1ccc(Cl)cc1 (centres undefined) | – | 290 | – | 23 | 10 | 560
15 | O=C(O)CCC(=O)N1N=C(c2c(-c3ccc(Br)cc3)c3ccccc3[nH]c2=O)CC1c1ccc(Br)cc1 (centres undefined) | 33 | – | 59 | 23 | 13 | –
16 | O=C(O)CCC(=O)N1N=C(c2c(-c3ccc(Cl)cc3)c3ccccc3[nH]c2=O)C[C@H]1c1ccc(Cl)cc1 | 78 | – | 156 | 26 | 13 | 220
17 | COc1ccc(C2CC(c3c(O)nc4ccc(Cl)cc4c3-c3ccccc3)=NN2C(=O)CCC(=O)O)cc1 (centres undefined) | 9 | – | 9 | – | – | –
